Measurements: ChEMBL document CHEMBL5230165, “Synthesis of bis-furyl-pyrrolo[3,4-b]pyridin-5-ones via Ugi-Zhu reaction and in vitro activity assays against human SARS-CoV-2 and in silico studies on its main proteins” (RSC Med Chem, 2023)
Activity calls are given as the source filed them. The calls are words filed in the database; no cut-off is given here.

Legend:
[1] = Cytotoxicity against African green monkey Vero E6 cells assessed as cell viability upto 10 uM incubated for 48 hrs by crystal violet staining assay relative to control; format: toxicity, cell-based, Vero C1008; details: chlorocebus sabaeus, read-out: Activity
In short: (§1)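 Vero E6 cells were seeded at 25 000 per well 24 h ahead in DMEM with 8% FBS at 37 °C and 5% CO2. Compounds were tested at 0.001–100 μM for 48 h, with a 0.5% DMSO vehicle control. Cells were fixed in formaldehyde and stained with crystal violet, the dye was released with 10% acetic acid, and A590 was read. Viability is relative to untreated medium. IC50 came from polynomial regression.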

SARS-CoV-2 [2] = experiment: Antiviral activity against SARS-CoV-2 infected in African green monkey Vero E6 cells assessed as inhibition of viral infection at 10 uM incubated for 1 hrs followed by compound washout and measured after 24 hrs by crystal violet staining based plaque assay relative to control; format: functional; details: Severe acute respiratory syndrome coronavirus 2, Vero C1008
[3] = Cytotoxicity against African green monkey Vero E6 cells assessed as cell viability incubated for 48 hrs by crystal violet staining assay; format: toxicity, cell-based, Vero C1008; details: African green monkey (Chlorocebus sabaeus)
SARS-CoV-2 [4] = experiment: Antiviral activity against SARS-CoV-2 infected in African green monkey Vero E6 cells assessed as inhibition of viral infection at 10 uM pre-infected with cells for 1 hrs followed by compound addition and measured after 24 hrs by crystal violet staining based plaque reduction assay; format: functional; details: for Activity: Severe acute respiratory syndrome coronavirus 2
Vero C1008 = experiment: Cytotoxicity against African green monkey Vero E6 cells assessed as reduction in cell viability at 100 uM incubated for 48 hrs by crystal violet staining assay; format: toxicity, cell-based; details: chlorocebus sabaeus, vero c1008, 48 h; in short: as §1

Row | SMILES | viability at 48 h, up to 10 µM [1] | inhibition at 10 µM (SARS-CoV-2 [2]) | IC50 at 48 h [3] | Activity (SARS-CoV-2 [4]) | Activity (Vero C1008) | inhibition at 10 µM (SARS-CoV-2 [4]; Severe acute respiratory syndrome coronavirus 2, Vero C1008)
1 | O=C1c2cc(N3CCOCC3)c(Cc3ccccc3)nc2C(C2CCCO2)N1Cc1ccco1 (stereo unspecified) | ≥ 100% | 31.9% | 612 µM | Active | – | –
2 | O=C1c2cc(N3CCOCC3)c(Cc3ccccc3)nc2C(c2ccco2)N1CC1CCCO1 (stereo unspecified) | ≥ 100% | – | 76.9 µM | – | Toxic | –
3 | O=C1c2cc(N3CCOCC3)c(Cc3ccccc3)nc2C(c2ccoc2)N1Cc1ccco1 (stereo unspecified) | ≥ 100% | – | 85.1 µM | – | Toxic | 53%
4 | O=C1c2cc(N3CCOCC3)c(Cc3ccccc3)nc2C(c2ccoc2)N1CC1CCCO1 (stereo unspecified) | ≥ 100% | 9.4% | 290 µM | inactive | Toxic | –
5 | O=C1c2cc(N3CCOCC3)c(Cc3ccccc3)nc2C(c2ccco2)N1Cc1ccco1 (stereo unspecified) | ≥ 100% | 19.4% | 276 µM | inactive | Toxic | –
6 | O=C1c2cc(N3CCOCC3)c(Cc3ccc(O)cc3)nc2C(c2ccco2)N1Cc1ccco1 (stereo unspecified) | ≥ 100% | 77% | 153 µM | inactive | Toxic | –
